# High-throughput results as filed in PubChem.
# A selection: hits, their analogues and other compounds. The true share with any hit is near 1.9%.
# M5 PAM – potentiates acetylcholine response at human M5 receptor; activation, % at 3 µM; P08912; CHO-K1 hM5, Fluo-8 calcium, ACh EC20 PAM; 0% = ACh EC20, 100% = ACh EC100; AID 624038; hit rate 0.3% among 360,000;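 active = activation above the run cutoff, the mean activation of all test compounds plus 3 SD, cut at about 18% in these data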
#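 Assay system – human M5 receptor in CHO-K1 cells · Read-out – % activation, ACh-normalized · Technique – Fluo-8 calcium fluorescence · Dosing – single-point, 3 µM nominal · Incubation – Fluo-8 loading 80 min at 37 °C plus 30 min room temperature · Repeats – singlicate, one well per test compound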
# CHRM4 antagonist – antagonists of human muscarinic M4 receptor (CHRM4); P08173; CHO-hM4 cells, ACh EC80, Fluo-8 calcium fluorescence; inhibition, % at 3 µM; hit rate 0.73% among 360,000; AID 624125;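 active = inhibition above its plate's cutoff, the mean inhibition of sample wells plus 3 SD, cut at about 27% in these data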;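 also: 0% = acetylcholine EC80 with DMSO and 100% = DMSO without agonist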
# Target sequence (P08173 whole entry, looked up): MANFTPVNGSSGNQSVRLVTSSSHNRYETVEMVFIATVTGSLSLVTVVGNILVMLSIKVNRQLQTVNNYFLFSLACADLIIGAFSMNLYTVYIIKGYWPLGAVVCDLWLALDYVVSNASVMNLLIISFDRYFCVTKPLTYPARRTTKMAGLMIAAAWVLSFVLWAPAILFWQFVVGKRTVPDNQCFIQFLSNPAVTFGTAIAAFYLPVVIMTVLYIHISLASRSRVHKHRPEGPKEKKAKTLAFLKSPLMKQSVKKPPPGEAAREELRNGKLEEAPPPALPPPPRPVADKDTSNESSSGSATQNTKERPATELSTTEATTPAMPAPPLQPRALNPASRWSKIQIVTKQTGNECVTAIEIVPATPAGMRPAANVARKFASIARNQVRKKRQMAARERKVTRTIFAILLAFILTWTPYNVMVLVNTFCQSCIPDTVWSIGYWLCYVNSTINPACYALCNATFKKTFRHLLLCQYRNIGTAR
# M5 antag – CHRM5 antagonism in calcium assay. P08912. CHO-hM5 cells, Fluo-8 calcium fluorescence, ACh EC80. inhibition, % at 3 µM. hit rate 0.59% among 360,000. AID 624040;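 active = inhibition above a per-plate cutoff, the mean of that plate's test compounds plus 3 SD, cut at about 27% in these data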;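 also: 0% = acetylcholine EC80 with DMSO and 100% = DMSO without agonist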
# M4 PAM – potentiates acetylcholine response at human M4 receptor; P08173; CHO-K1 hM4/Gqi5, Fluo-8 calcium fluorescence, ACh EC20; 0% = ACh EC20, 100% = maximal ACh; activation, % at 3 µM; hit rate 0.4% among 360,000; AID 624126;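 active = activation above its plate's cutoff, the mean activation of sample wells plus 3 SD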
# CHRM4 agonist – agonists of human muscarinic M4 receptor (CHRM4). P08173. CHO-K1 hM4/Gqi5, Fluo-8 calcium fluorescence; vehicle 0%, full acetylcholine response 100%. activation, % at 3 µM. hit rate 0.14% among 360,000. AID 624127;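 active = activation above the run mean over all test wells plus 3 SD, cut at about 32% in these data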;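 also: peak over basal fluorescence ratio per well then scaled between controls; 0% = DMSO wells and 100% = acetylcholine at EC100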
# M5 ag – agonists of human muscarinic M5 receptor (CHRM5). P08912. CHO-K1 hM5 cells, Fluo-8 calcium fluorescence; 0% DMSO wells, 100% maximal acetylcholine response. activation, % at 3 µM. hit rate 0.19% among 360,000;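 active = activation above the run's mean over test compounds plus 3 SD, cut at about 23% in these data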;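 also: signal is peak over basal fluorescence ratio across the kinetic read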
# Active calls of the source: *.
SMILES,M5 PAM,CHRM4 antagonist,M5 antag,M4 PAM,CHRM4 agonist,M5 ag
O=C(CCCC(=O)N1CCCC1)N1CCCC1,2.8,-11.7,-6.4,5.8,0.2,-3.9
Clc1ccc2c(c1)C(N1CCNCC1)Cc1ccccc1S2 (stereo not drawn),-29.6,82.3*,96.7*,-14.6,11.2,-9.7
Cc1cccc(C(O)c2ncc(-c3ccc(C(F)(F)F)cc3)[nH]2)c1C (stereo not drawn),1.5,-27.1,-4.3,10.2,1.1,-2.3
CSCCC(NS(=O)(=O)c1cccc(C(F)(F)F)c1)C(=O)N(C)CCOc1ccc(Cl)cc1 (stereo not drawn),-0.4,6.5,7.1,2.9,2.5,1.3
CC(=O)Nc1ccccc1OCCCN1CCC(C(O)(c2ccccc2)c2ccccc2)CC1,-21.0,6.7,-2.5,-11.4,3.2,-5.5
CCOC(=O)C1(C)CCCCN1C(=O)c1cccnc1 (stereo not drawn),-2.0,-16.1,-15.3,19.3*,0.7,0.6
CC1(C)C(=O)OC(c2ccccc2)C2(CCCC2)C1=O (stereo not drawn),6.2,-4.9,-3.5,7.9,0.8,-2.3
Cc1ccc(C(NC(=O)NC(C)c2ccccc2)C(Cl)(Cl)Cl)cc1F (stereo not drawn),-7.6,-0.9,4.9,-2.6,4.2,-3.2
COc1ccc(S(=O)(=O)N2CCN(c3ccc(F)cc3)CC2)cc1C(=O)N1CCOCC1,-0.9,10.1,6.7,-3.0,0.6,-2.8
COc1ccccc1C(=O)Nc1ccc2c(c1)nc(CN1CCN(C(C)=O)CC1)n2C,-1.5,27.2*,5.9,6.5,1.5,2.5
CN(C)C(=O)C(=O)c1cccn1-c1ccccc1C#N,-6.4,-10.2,10.6,0.5,0.7,-3.5
c1ccc(-n2c3ccccc3c3ccccc32)cc1,18.6*,-6.8,-8.4,-0.8,-0.4,7.2
CCCNc1nc(C)cc(-c2cc(-c3ccccc3)on2)n1,-1.8,5.6,12.0,8.2,-1.0,-5.5
CCCCN(CC(=O)NC1CC1)S(=O)(=O)c1ccc(OCC)cc1,-1.9,28.6*,2.9,-6.4,-0.2,-0.3
NC(=O)CC(NC(=O)Cc1cccc2ccccc12)c1ccc(NCc2ccc(F)c(F)c2)c([N+](=O)[O-])c1 (stereo not drawn),2.2,-25.7,3.1,23.9*,2.1,-3.3
CCOc1ccc(/C=N/NC(=O)c2nnn(-c3nonc3N)c2-c2cccs2)cc1,6.2,2.9,6.8,-2.0,33.2*,32.7*
Cc1cc(C(F)(F)F)c2c(N)c(C(=O)NC3CC3)sc2n1,-4.5,-20.3,3.4,8.1,1.2,-6.1
Cc1cc(/C=C(\C#N)C(N)=O)c(C)n1-c1ccc(N2CCOCC2)c([N+](=O)[O-])c1,-6.5,7.5,10.3,-1.4,23.4,28.5*
CC(C)(C)OC(=O)N1CCC(c2c(C(=O)NC3CC3)cnn2-c2ccccc2)CC1,0.2,3.5,9.6,-4.1,1.9,-1.8
CN(Cc1cnn(C)c1)C(=O)CC1C(=O)NCCN1Cc1cccc(Oc2ccccc2)c1 (stereo not drawn),-14.0,3.7,32.4*,0.2,3.5,-5.8
CCCCCCCNC(=O)CN1C(=O)CSc2ccc(S(=O)(=O)N3CCOCC3)cc21,-6.8,3.7,29.9*,-0.8,1.8,-6.1
Cc1ccc(Nc2ncc3c(n2)CC(c2ccco2)CC3=O)c(C)c1 (stereo not drawn),5.0,1.3,-4.3,28.6*,0.0,-1.7
COc1cccc(C2=NCCc3cc4c(cc32)OCO4)c1OC,-4.2,9.8,4.1,-3.8,3.5,0.7
CN(C1CCCCC1)S(=O)(=O)c1ccc2c(c1)c(=O)c(C(=O)NCCN1CCCC1)cn2C,3.1,1.6,-3.5,-12.1,1.2,-2.5
CCCCCCn1c(=O)n2n(c1=O)[C@@H]1CN(S(=O)(=O)c3ccc(C)cc3)C[C@]1(O)[C@@H](OC(=O)NCc1ccco1)C2,0.2,0.7,-2.4,2.6,0.0,-0.4
SMILES,M5 PAM,CHRM4 antagonist,M5 antag,M4 PAM,CHRM4 agonist,M5 ag
O=C(CN1CCC(NC(=O)c2cccc(F)c2)CC1)NCc1cccs1,-0.6,-2.7,17.3,24.1*,3.1,-0.9
CC(C)Cn1c(N)c(C(=O)COC(=O)[C@H](C)NC(=O)c2ccccc2Cl)c(=O)n(C)c1=O,-0.2,-13.6,-3.7,-2.4,8.6,6.7
Cc1cc(C(=O)OCC(=O)N2CCOCC2)c2ccccc2n1,-4.6,-10.4,-4.0,18.6*,0.8,-2.6
COc1ccccc1CN1CC(C(=O)NCc2c(F)ccc(C)c2F)CCC1=O (stereo not drawn),9.4,1.9,-6.5,9.3,1.1,-3.4
NC(=O)c1ccsc1NC(=O)COC(=O)/C=C/c1ccc([N+](=O)[O-])cc1,-18.2,4.0,18.4,-21.8,17.9,2.2
S=C(Nc1ccccc1)N1N=C(c2cccs2)CC1c1cccs1 (stereo not drawn),-6.3,4.9,9.1,-15.4,-0.8,-1.6
CCCCc1ccc(NC(=S)N2CCCC(C)C2)cc1 (stereo not drawn),-0.4,-4.6,3.9,1.2,-0.1,-9.0
CC(=O)N1c2ccccc2NC2=C(C(=O)CCC2)C1c1ccco1 (stereo not drawn),20.9*,-9.2,10.8,18.6,0.8,7.8
COc1ccc(N2CCN(CC(=O)NC(=O)NCc3ccco3)CC2)cc1,4.5,4.0,-2.1,3.1,0.8,-0.7
N#Cc1nc(-c2cccs2)oc1N1CCN(Cc2ccccc2)CC1,-3.5,84.6*,-5.7,2.9,8.5,-1.7
CC(CNC(=O)CN(C)CC(=O)Nc1ccccc1Br)c1ccccc1 (stereo not drawn),-2.2,-9.1,5.0,1.7,2.8,-0.4
OCC[C@H]1C[C@H](O)[C@@H](O)[C@@]2(CCCc3ccccc3O2)O1,0.5,3.2,12.0,5.0,1.4,-0.7
O=C(CN1CCCC(O)C1)N1c2ccccc2Sc2ccc(C(F)(F)F)cc21 (stereo not drawn),-16.2,64.6*,40.6*,-19.8,0.6,-10.9
N=C1/C(=C\c2coc3ccc(O)cc3c2=O)C(=O)N=C2SC=CN12,-29.4,22.6,26.2,-34.1,49.7*,65.2*
COc1ccc2c(c1)OC[C@H]1[C@H]2N2C(=O)c3cc(C)ccc3NC(=O)[C@@]2(C)[C@H]1c1ccccc1,-0.1,22.6,-3.0,-9.7,0.2,3.0
CCCCc1cc(O)c(CCCC)c(O)c1,-16.2,52.3*,33.0*,-18.0,106.2*,64.2*
Cc1ccc(C(=O)NNC(=S)NC(=O)c2ccccc2)cc1,-30.3,27.9*,30.2*,-67.5,129.8*,66.5*
CC1=NNC(=O)/C1=C\c1cn(-c2ccccc2)nc1-c1ccc(F)cc1,-4.4,3.4,49.6*,-7.2,6.2,20.9
Cc1ccc(C(C(=O)NCc2ccc(F)cc2)N(CCCO)C(=O)C2COc3ccccc3O2)o1 (stereo not drawn),-10.2,41.2*,-5.3,-14.7,8.9,6.6
Cc1nn(-c2ccccn2)c(C)c1Oc1ccccc1O,-3.2,-4.3,5.5,-2.6,1.2,-1.0
Cc1ccc(NC(=O)Cn2nnc(C(=O)NCc3ccc4c(c3)OCO4)c2N)cc1,18.1*,1.0,-17.8,4.3,2.8,1.3
Cc1ccc(/C(O)=C2\C(=O)C(=O)N(C)C2c2ccc(F)cc2)cc1 (stereo not drawn),3.7,7.3,1.9,7.0,-0.8,0.1
